Exocytosis inh = LAMP-1 surface exposure blockers, TALL-104 cells – cell-based, flow cytometry, MLPCN library, primary screen; actives 0.66% (n = 360,000); TALL-104 LAMP-1 surface exposure; cells stimulated with thapsigargin and PMA; inhibition, % at 10 µM;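 active = inhibition above about 55%, limit read from the data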
sPLA2-III inh = human group III sPLA2 inhibitors, primary screen, biochemical, QFRET, BODIPY PC-A2 liposome substrate; Group 3 secretory phospholipase A2 (Homo sapiens), Q9NZ20; QFRET BODIPY PC-A2 liposome hydrolysis, fluorescence; inhibition, % at 12.2 µM; actives 0.56% (n = 370,000); AID 743126, 2013;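 active = inhibition above mean plus 3 SD of compounds lying within the high and low control bounds, cut at about 19% in these data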;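 also: 0% = median of test compound wells and 100% = no enzyme DMSO wells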
Target sequence (Q9NZ20 whole entry, looked up): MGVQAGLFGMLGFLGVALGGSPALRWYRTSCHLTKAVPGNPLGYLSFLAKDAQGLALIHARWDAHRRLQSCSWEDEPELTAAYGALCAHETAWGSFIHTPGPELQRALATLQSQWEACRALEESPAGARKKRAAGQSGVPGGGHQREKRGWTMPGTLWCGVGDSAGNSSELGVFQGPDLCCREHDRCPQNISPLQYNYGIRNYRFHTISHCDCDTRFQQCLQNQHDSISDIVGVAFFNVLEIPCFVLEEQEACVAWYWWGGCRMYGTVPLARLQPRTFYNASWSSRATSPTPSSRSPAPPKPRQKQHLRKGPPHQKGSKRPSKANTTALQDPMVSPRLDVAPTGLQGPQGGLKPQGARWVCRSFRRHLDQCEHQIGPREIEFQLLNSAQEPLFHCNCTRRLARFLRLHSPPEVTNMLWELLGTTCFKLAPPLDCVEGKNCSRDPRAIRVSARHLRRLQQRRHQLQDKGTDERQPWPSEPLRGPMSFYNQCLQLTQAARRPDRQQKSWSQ
A1 inh = caspase 3/7 activation in MEF A1-2A-BIM cells, primary screen, A1 inhibitor project, cell-based, luminescence, HTS. Caspase-Glo 3/7 luminescence, 3 h; percent of clofoctol response, vehicle zero. actives 0.066% (n = 330,000). caspase activation, % (test concentration not listed);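 active = over half of replicate activation scores above 10%, or exactly half above 10 with the replicate mean above 10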
NTR1 agonist = agonists of human NTR1, primary screen, imaging, U2OS cells, beta-arrestin-GFP, high content | AID 493036, 2011 | NTR1-U2OS beta-arrestin-GFP spot imaging, agonist mode | activation, % at 20 µM | actives 0.17% (n = 330,000) | Neurotensin receptor type 1 (Homo sapiens), P30989;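 active = activation at or above 40% of the spot to cytoplasm intensity ratio, with at least 20 cells analyzed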;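 also: 0% = DMSO without peptide and 100% = 100 nM NTR1 peptide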
MC4R antagonist = MC4R antagonists of cAMP signaling, primary screen, cell-based, TR-FRET, antagonist arm of biased-ligand search. Melanocortin receptor 4 (Homo sapiens), P32245. MC4R-expressing cells, MTII-stimulated cAMP, LANCE TR-FRET. inhibition, % at 6.5 µM. actives 0.48% (n = 360,000);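 active = inhibition above its plate's cutoff, the mean of tested wells on that plate plus 3 SD, cut at about 29% in these data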;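 also: 0% = Melanotan II alone and 100% = Melanotan II plus saturating MCL0020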
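System – human MC4R-expressing U2OS cells · Also added – Melanotan II · Dosing – one concentration, 6.5 µM nominal · Timing – 30-min compound, 1-h challenge, 1-h detection, room temperature · Measured by – Eu-cAMP/anti-cAMP TR-FRET, emission 671 nm · Replicates – singlicate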
MC4R barr agon = MC4R agonists recruiting beta-arrestin, primary screen, cell-based, luminescence, agonist arm of biased-ligand search; Melanocortin receptor 4 (Homo sapiens), P32245; U2OS MC4R beta-arrestin complementation; percent of melanotan II response, DMSO zero; activation, % at 8.9 µM; actives 0.98% (n = 360,000);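 active = activation above a per-plate cutoff, the mean activation of sample wells on that plate plus 3 SD, cut at about 8% in these data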
MC4R barr ag = MC4R beta-arrestin agonists, retest, confirmation, cell-based, luminescence, U2OS | activation, % at 8.9 µM | actives 31% (n = 2,400) | AID 602192, 2012 | shares compounds with MC4R barr agon | U2OS MC4R beta-arrestin recruitment; scaled DMSO 0%, Melanotan II 100%;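 active = mean activation across replicates above the hit cutoff set in the earlier primary screen, cut at about 8% in these data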
MOR DOR agonist = agonists of MOR-DOR heterodimerization, counter-screen for MC4R biased agonist project, cell-based, luminescence; shares compounds with MC4R barr agon; U2OS PathHunter beta-arrestin, beta-gal luminescence; percent of deltorphin B response, DMSO zero; actives 5.8% (n = 2,400); activation, % at 9.2 µM;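 active = mean activation across replicates exceeds the hit threshold derived in the earlier primary screen, cut at about 18% in these data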;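 also: 100% = deltorphin B at 0.9 µM final and 0% = DMSO alone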
* marks the source's active call; other numbers are inactive results; ? = inconclusive; nt = no result shown. Rows were chosen to be rich in hits. Some 2.5% of all compounds tested hit in one or more screens of this group.

SMILES	Exocytosis inh	sPLA2-III inh	A1 inh	NTR1 agonist	MC4R antagonist	MC4R barr agon	MC4R barr ag	MOR DOR agonist
Oc1ccccc1N=Cc1c(O)ccc2oc3c(c12)CCCC3	34.5	2.1	0.1	3.6	2.3	14.3*	8.3*	9.5
COc1ccccc1CC(=O)NCCN1C(=O)C2C3C=CC(C3)C2C1=O (stereo unspecified)	nt	12.2	nt	nt	nt	nt	nt	nt
Cc1ccc2nc(-c3ccc(CN4CCC(c5nc6ccccc6[nH]5)CC4)cc3)c(-c3ccccc3)nc2c1	nt	0.7	nt	nt	nt	nt	nt	nt
COc1ccc(NC(=O)Nc2ccccc2C(=O)N2CCCC2)cc1OC	nt	16.1	nt	nt	nt	nt	nt	nt
CC/C(=N/Nc1ccccc1)c1cnnc(-c2ccccc2)n1	-5.9	0.2	-0.4	1.4	4.5	16.1*	20.6*	2.4
O=C(NC(c1ccc(F)cc1)c1ccc2ccccc2n1)C1CCN(CCOc2ccc(Cl)cc2Cl)CC1 (stereo unspecified)	18.4	-15.0	nt	nt	6.1	18.5*	11.5*	7.0
Cc1ccc(OCC(=O)NNC(=O)C2CCN(c3ncccn3)CC2)cc1	-2.4	0.5	0.3	0.6	22.1	0.6	nt	nt
CC(=O)c1cc(-c2ccc3[nH]ccc3c2)c(=O)n2c1CCC2	nt	-7.3	nt	nt	nt	nt	nt	nt
C[C@@H]1CC[C@]2(C(=O)O[C@@H]3O[C@H](CO)[C@@H](O)[C@H](O)[C@H]3O)CC[C@]3(C)C(=CCC4[C@@]5(C)CC[C@H](O[C@@H]6OC[C@H](O)[C@H](O[C@@H]7O[C@H](CO)[C@@H](O)[C@H](O)[C@H]7O)[C@H]6O)C(C)(C)C5CC[C@]43C)C2[C@]1(C)O (stereo partly specified)	1.4	-7.7	0.4	0.9	-1.1	-1.2	nt	nt
COc1ccc(CNC(=O)Nc2nc(C(N)Cc3ccc(C(F)(F)F)cc3)cs2)cc1 (stereo unspecified)	19.9	-3.2	nt	nt	-6.5	15.9*	17.4*	12.1
CCOc1cc(N2CCOCC2)c(OCC)cc1NC(=O)c1cc(-c2ccco2)nc2ccccc12	1.9	1.2	0.3	22.9	13.1	13.8*	9.2*	14.7
COC(=O)c1c(NC(=O)CC2SC(N)=NC2=O)sc2c1CCC(C(C)(C)C)C2 (stereo unspecified)	-2.5	-11.0	-0.3	18.0	-1.2	10.4*	17.5*	2.3
O=C(Cn1nnc(-c2ccc(F)cc2)n1)NC(=O)NC1CCCCC1	1.5	-47.5	nt	nt	4.6	9.7*	1.8	5.4
COc1ccc(C(=O)OCC(=O)NC(=O)Nc2ccccc2F)c(OC)c1	1.9	8.5	-1.4	-0.7	-7.7	24.6*	2.3	14.7
Cn1c(C(=O)OCC(=O)NCc2cccs2)cc2sccc21	4.3	2.0	0.7	2.4	-17.4	10.2*	3.3	3.6
C=CCNC(=O)/C(C#N)=C/c1cn(-c2ccccc2)nc1-c1cccs1	-5.2	-1.9	0.2	4.8	12.4	32.6*	9.1*	9.0
CCSc1nnc(NC(=O)c2cccc3ccccc23)s1	-3.2	-6.8	-0.1	0.6	4.2	14.4*	6.0	3.8
Cn1nccc1C(=O)N(CCN1CCCCC1)CC1CCCN(C2CCCC2)C1 (stereo unspecified)	1.0	-1.6	0.0	-1.5	-1.6	-2.7	nt	nt
COC(=O)C12C=C3CC(c4ccc(C)s4)=C3C(=O)N1Cc1[nH]c3ccccc3c1C2 (stereo unspecified)	nt	-3.7	nt	nt	nt	nt	nt	nt
COc1ccc(-c2cc3c(=O)n(CC(=O)NCc4ccc(F)cc4)ncn3n2)cc1	1.4	-1.3	-0.8	1.6	2.3	1.2	nt	nt
O=C1C2C3C=CC(C3)C2C(=O)N1c1cccc2cccnc12 (stereo unspecified)	0.9	2.1	-0.1	1.0	6.0	-1.4	nt	nt
COc1ccc(-n2nc(C(=O)NCC(=O)Nc3ccccn3)c3ccccc3c2=O)cc1Cl	-6.0	3.3	nt	3.4	-3.0	15.3*	24.3*	8.6
O=C(CSc1nc2ccccc2c(=O)n1Cc1ccco1)NCc1ccco1	2.2	0.0	-0.6	1.0	8.6	1.9	nt	nt
COc1ccc(NC(=O)c2sc3cc(C(F)(F)F)cnc3c2-c2cccs2)cc1	-1.4	5.5	?	1.6	3.4	9.8*	-0.9	3.0
CCc1ccc(C2NC(=S)NC3=C2C(=O)N(c2ccccc2OC)C(c2ccc(CC)cc2)N3)cc1 (stereo unspecified)	6.9	-0.7	0.1	19.3	4.8	17.9*	13.9*	4.0
SMILES	Exocytosis inh	sPLA2-III inh	A1 inh	NTR1 agonist	MC4R antagonist	MC4R barr agon	MC4R barr ag	MOR DOR agonist
COCc1[nH]nc2c1C(c1ccc(F)cc1)N(c1ccc(OC)cc1)C2=O (stereo unspecified)	nt	-0.3	nt	nt	nt	nt	nt	nt
Nc1ccc2nc(-c3ccccc3)[nH]c2c1	0.8	9.3	-8.0	4.0	11.8	-1.4	nt	nt
C=CCN1C(=O)C(Cc2ccc(OC)cc2)S/C1=N\N=C\c1cccs1 (stereo unspecified)	-5.7	0.1	-0.1	1.8	-1.2	9.9*	9.7*	1.9
COc1ccc2nc(NC(=O)c3ccc(F)cc3)sc2c1	-5.1	-2.2	-6.1	1.4	-0.5	13.2*	-1.4	4.4
Cn1c(=O)cc(OCCCC(=O)Nc2cc(C(F)(F)F)ccn2)c2ccccc21	nt	-4.0	nt	nt	nt	nt	nt	nt
O=C1NC[C@@H](c2ccccc2)OC(=O)[C@H](Cc2ccc(F)cc2)C/C=C\C[C@H]1CC(=O)N(CCO)Cc1ccccc1	-3.3	-25.1	-1.0	2.1	15.3	-1.8	nt	nt
Cc1cc(-c2ccc([N+](=O)[O-])cc2)nc2ccccc12	1.4	-1.1	0.2	2.0	0.5	-2.5	nt	nt
CCOC(=O)c1[nH]c(COC(=O)CCOc2ccccc2OC)c(C(=O)OCC)c1C	-1.5	-6.5	-0.5	0.5	4.7	16.4*	2.0	6.5
O=S(=O)(NCc1ccccc1)c1ccc(S(=O)(=O)N(Cc2ccccn2)Cc2ccco2)cc1	0.0	-13.7	0.0	3.8	1.8	10.2*	6.5	3.8
CCN(Cc1ccccc1)S(=O)(=O)c1ccc(F)cc1	25.4	0.9	0.4	1.8	5.2	2.9	nt	nt
CCOc1cc(C(=O)NC(C)CCc2ccccc2)cc(OCC)c1OCC (stereo unspecified)	4.3	-4.2	0.4	-0.2	8.8	14.1*	3.7	8.1
